Data taken from ChEMBL document CHEMBL4406821, “Novel dual inhibitors targeting CDK4 and VEGFR2 synergistically suppressed cancer progression and angiogenesis” (Eur J Med Chem, 2019).
Active and inactive are the calls of the source. The rule behind the calls is not given here.

Tests used:
MDA-MB-231 = assay: Antiproliferative activity against human MDA-MB-231 cells at 20 to 40 nM assessed as reduction in cell viability incubated for 48 hrs by EdU staining based laser scanning confocal microscopy; format: functional
Summary of the method: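 Cells, 5×10^4, were seeded in 24-well plates and treated for 48 h. They were then labeled using an EdU Apollo 488 imaging kit with Hoechst 33342 nuclear stain and imaged by laser scanning confocal microscopy. Percent EdU-positive cells = EdU-positive/Hoechst-stained × 100%.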

[1] = molecular target: LIM domain kinase 1 (Homo sapiens) (UniProt P53667); assay: Inhibition of recombinant human LIMK1 (285 to 638 residues) at 1 uM using cofilin as substrate incubated for 40 mins in presence of [gamma-33P]-ATP by scintillation counting method relative to control
[2] = molecular target: Proto-oncogene tyrosine-protein kinase ROS (Homo sapiens) (UniProt P08922); assay: Inhibition of recombinant human ROS (1883 to end residues) at 1 uM using KKKSPGEYVNIEFG as substrate incubated for 40 mins in presence of [gamma-33P]-ATP by scintillation counting method relative to control
Proto-oncogene tyrosine-protein kinase ROS (Homo sapiens), sequence (P08922 whole entry): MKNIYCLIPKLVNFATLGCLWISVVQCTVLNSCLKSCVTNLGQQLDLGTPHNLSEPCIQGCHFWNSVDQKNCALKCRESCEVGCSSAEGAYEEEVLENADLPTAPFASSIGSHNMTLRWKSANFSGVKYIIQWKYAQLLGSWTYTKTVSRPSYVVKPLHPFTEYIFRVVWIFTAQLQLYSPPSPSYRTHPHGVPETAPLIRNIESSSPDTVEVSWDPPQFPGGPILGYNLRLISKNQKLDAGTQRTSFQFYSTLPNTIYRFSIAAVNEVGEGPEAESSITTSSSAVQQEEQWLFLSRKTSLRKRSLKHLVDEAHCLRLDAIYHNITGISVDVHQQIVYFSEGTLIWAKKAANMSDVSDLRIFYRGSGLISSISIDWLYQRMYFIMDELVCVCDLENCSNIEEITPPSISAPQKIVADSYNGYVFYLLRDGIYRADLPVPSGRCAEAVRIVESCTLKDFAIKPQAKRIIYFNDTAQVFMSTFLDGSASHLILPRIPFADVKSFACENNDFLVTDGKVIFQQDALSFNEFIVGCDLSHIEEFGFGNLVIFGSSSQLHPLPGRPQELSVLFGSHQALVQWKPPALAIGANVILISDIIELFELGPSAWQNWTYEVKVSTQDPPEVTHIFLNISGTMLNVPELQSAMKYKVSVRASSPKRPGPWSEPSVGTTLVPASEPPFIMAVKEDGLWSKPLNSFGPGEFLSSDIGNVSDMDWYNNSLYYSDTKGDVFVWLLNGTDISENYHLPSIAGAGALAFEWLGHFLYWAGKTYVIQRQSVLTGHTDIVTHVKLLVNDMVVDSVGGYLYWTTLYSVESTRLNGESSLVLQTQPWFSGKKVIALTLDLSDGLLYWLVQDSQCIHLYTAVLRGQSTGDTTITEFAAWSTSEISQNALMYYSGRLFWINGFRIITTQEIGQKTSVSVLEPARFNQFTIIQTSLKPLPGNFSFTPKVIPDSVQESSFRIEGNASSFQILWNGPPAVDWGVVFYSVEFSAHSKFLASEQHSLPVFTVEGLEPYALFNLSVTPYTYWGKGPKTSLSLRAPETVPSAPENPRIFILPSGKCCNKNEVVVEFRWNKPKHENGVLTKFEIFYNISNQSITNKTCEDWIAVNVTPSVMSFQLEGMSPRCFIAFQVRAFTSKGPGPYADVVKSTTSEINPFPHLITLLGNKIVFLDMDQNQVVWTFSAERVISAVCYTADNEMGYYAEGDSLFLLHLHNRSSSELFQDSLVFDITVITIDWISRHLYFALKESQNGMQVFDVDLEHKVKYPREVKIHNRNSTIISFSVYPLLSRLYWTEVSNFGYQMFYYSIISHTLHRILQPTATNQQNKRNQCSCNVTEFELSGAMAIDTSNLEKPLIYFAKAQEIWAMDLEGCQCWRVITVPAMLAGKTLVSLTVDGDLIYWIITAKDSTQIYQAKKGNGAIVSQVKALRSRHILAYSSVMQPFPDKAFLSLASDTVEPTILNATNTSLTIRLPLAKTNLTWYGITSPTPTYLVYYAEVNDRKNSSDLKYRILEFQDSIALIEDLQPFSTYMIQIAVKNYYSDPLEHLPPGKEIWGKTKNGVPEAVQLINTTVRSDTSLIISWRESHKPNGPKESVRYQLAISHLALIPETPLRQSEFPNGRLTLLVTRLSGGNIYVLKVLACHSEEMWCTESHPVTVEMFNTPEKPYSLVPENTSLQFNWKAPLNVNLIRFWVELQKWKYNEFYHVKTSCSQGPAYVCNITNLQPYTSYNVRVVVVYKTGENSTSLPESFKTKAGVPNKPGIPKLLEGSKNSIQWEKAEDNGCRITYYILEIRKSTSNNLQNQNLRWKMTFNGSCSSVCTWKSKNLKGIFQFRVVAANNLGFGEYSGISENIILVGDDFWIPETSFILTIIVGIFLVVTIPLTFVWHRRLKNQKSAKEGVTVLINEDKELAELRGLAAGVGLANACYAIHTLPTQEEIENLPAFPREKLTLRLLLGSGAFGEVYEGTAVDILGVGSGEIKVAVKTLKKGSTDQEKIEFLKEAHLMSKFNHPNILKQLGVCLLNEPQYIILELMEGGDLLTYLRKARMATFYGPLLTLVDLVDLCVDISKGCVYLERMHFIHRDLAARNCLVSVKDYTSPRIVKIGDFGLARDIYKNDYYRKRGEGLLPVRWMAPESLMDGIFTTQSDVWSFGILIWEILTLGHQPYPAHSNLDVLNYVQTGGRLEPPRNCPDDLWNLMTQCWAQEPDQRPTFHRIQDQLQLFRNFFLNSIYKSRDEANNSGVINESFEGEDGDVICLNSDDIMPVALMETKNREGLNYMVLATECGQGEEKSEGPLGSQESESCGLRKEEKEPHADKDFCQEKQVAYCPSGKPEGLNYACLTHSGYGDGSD

[3] = molecular target: Casein kinase II subunit alpha (Homo sapiens) (UniProt P68400); assay: Inhibition of recombinant full length human CK2alpha1 at 1 uM using RRRDDDSDDD as substrate incubated for 40 mins in presence of [gamma-33P]-ATP by scintillation counting method relative to control
Summary of the method: (§1)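 Kinase panel profiling at 1 μM performed by Eurofins KinaseProfiler; percent inhibition reported as mean of two independent experiments.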

[4] = molecular target: DNA-dependent protein kinase catalytic subunit (Homo sapiens) (UniProt P78527); assay: Inhibition of recombinant human full length DNA-PK at 1 uM using GST-cMyc-p53 as substrate incubated for 40 mins in presence of [gamma-33P]-ATP by scintillation counting method relative to control
T47D [5] = assay: Induction of apoptosis in human T47D cells assessed as decrease in Ki67 expression at 20 to 40 nM incubated for 48 hrs by Western blot analysis; format: functional, cell-based
Summary of the method: (§2)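 Cancer cells were exposed to graded concentrations for 48 h, washed three times in PBS and lysed in RIPA buffer. Immunoblots were probed with anti-Rb, anti-phospho-Rb, anti-Ki67 and anti-Bcl-2, each at 1:1000. β-actin served as loading control.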

[6] = molecular target: Serine/threonine-protein kinase DCLK2 (Homo sapiens) (UniProt Q8N568); assay: Inhibition of recombinant human DCAMKL2 (376 to end residues) at 1 uM using KKLNRTLSFAEPG as substrate incubated for 40 mins in presence of [gamma-33P]-ATP by scintillation counting method relative to control
Summary of the method: (§3)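 Tested at a single 1 uM in an outsourced commercial kinase-profiling panel, read as percent inhibition. Each value is the mean of two independent experiments.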

SiHa [7] = assay: Induction of apoptosis in human SiHa cells assessed as increase in early apoptotic cells at 20 to 40 nM incubated for 48 hrs by annexin V FITC and propidium iodide staining based flow cytometry; format: functional, cell-based
Summary of the method: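 Annexin V-FITC/PI double staining with flow-cytometric readout. MDA-MB-231, T-47D, SiHa and HeLa cells were treated with graded concentrations for 48 h. MDA-MB-231 and T-47D were grown in DMEM and SiHa in 1640 medium, each with 10% FBS and 1% penicillin/streptomycin at 37°C under 5% CO2. Early- and late-stage apoptotic fractions were scored.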

[8] = molecular target: Serine/threonine-protein kinase mTOR (Homo sapiens) (UniProt P42345); assay: Inhibition of recombinant human full length mTOR at 1 uM using as peptide substrate incubated for 40 mins in presence of [gamma-33P]-ATP by scintillation counting method relative to control
Summary of the method: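 Single-point inhibition at 1 uM measured in a commercial kinase profiling panel (KinaseProfiler); each value is the mean of two independent experiments.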

[9] = molecular target: Tyrosine-protein kinase Lck (Homo sapiens) (UniProt P06239); assay: Inhibition of recombinant human full length LCK at 1 uM using KVEKIGEGTYGVVYK as substrate incubated for 40 mins in presence of [gamma-33P]-ATP by scintillation counting method relative to control
[10] = molecular target: Serine/threonine-protein kinase BRSK2 (Homo sapiens) (UniProt Q8IWQ3); assay: Inhibition of recombinant human BRSK2 (2 to end residues) at 1 uM using KKLNRTLSFAEPG as substrate incubated for 40 mins in presence of [gamma-33P]-ATP by scintillation counting method relative to control; summary of the method: as §1
[11] = molecular target: MAP kinase-activated protein kinase 3 (Homo sapiens) (UniProt Q16644); assay: Inhibition of recombinant human MAPKAPK3 (2 to end residues) at 1 uM using KKLNRTLSVA as substrate incubated for 40 mins in presence of [gamma-33P]-ATP by scintillation counting method relative to control; summary of the method: as §3
MAP kinase-activated protein kinase 3 (Homo sapiens), sequence (Q16644 whole entry, looked up): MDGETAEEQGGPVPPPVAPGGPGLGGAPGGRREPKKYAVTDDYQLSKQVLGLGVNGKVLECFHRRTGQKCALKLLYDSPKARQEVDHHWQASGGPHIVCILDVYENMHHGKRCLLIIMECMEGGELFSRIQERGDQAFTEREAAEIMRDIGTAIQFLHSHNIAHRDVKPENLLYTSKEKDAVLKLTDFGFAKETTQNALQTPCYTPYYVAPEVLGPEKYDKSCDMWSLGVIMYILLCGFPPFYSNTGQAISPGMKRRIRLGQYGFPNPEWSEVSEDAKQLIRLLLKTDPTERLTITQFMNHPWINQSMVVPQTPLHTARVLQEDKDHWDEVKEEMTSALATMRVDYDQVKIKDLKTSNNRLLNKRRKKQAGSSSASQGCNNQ

[12] = molecular target: RAC-alpha serine/threonine-protein kinase (Homo sapiens) (UniProt P31749); assay: Inhibition of recombinant human PKBalpha at 1 uM using as CKRREILSRRPSYRK substrate incubated for 60 mins in presence of [gamma-33P]-ATP by scintillation counting method relative to control
[13] = molecular target: Insulin-like growth factor 1 receptor (Homo sapiens) (UniProt P08069); assay: Inhibition of recombinant activated human IGF1R (959 to end residues) at 1 uM using KKKSPGEYVNIEFG as substrate incubated for 40 mins in presence of [gamma-33P]-ATP by scintillation counting method relative to control; summary of the method: as §1
Insulin-like growth factor 1 receptor (Homo sapiens), sequence (P08069 31-736 limits assumed): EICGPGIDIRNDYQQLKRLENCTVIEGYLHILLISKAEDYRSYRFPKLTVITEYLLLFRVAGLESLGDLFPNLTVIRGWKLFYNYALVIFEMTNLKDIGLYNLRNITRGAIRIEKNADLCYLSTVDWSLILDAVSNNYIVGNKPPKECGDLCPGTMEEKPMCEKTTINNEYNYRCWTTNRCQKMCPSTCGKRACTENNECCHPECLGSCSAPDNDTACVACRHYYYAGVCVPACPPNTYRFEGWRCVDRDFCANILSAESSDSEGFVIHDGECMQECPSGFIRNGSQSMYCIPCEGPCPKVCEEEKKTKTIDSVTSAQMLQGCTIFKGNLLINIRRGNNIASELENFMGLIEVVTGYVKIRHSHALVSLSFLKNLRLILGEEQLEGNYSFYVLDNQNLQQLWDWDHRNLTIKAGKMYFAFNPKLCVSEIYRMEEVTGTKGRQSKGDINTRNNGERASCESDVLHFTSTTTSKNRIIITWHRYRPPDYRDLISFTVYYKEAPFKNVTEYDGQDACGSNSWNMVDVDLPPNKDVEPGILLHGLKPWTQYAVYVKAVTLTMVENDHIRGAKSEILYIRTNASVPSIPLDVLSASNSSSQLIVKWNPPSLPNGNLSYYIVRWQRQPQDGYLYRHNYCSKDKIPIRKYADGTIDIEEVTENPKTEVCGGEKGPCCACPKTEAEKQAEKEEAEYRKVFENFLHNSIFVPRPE
Insulin-like growth factor 1 receptor (Homo sapiens), sequence (P08069 741-1367 limits assumed): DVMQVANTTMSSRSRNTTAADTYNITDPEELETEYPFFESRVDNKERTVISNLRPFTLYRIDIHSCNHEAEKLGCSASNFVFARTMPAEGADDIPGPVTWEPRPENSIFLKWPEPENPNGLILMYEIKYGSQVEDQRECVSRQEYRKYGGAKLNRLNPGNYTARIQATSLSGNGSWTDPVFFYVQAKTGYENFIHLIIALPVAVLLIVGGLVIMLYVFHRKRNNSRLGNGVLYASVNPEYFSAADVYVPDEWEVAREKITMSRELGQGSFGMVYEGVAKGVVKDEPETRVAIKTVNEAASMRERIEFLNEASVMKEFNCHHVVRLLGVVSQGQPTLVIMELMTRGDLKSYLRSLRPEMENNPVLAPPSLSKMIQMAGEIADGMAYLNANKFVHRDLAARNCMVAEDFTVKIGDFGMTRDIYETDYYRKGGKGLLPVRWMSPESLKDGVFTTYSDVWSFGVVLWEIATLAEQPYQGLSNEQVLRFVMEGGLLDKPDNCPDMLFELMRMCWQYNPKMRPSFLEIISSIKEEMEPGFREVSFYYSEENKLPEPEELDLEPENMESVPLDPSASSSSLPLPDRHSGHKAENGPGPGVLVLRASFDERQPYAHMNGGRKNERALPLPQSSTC

[14] = molecular target: Serine/threonine-protein kinase Chk2 (Homo sapiens) (UniProt O96017); assay: Inhibition of recombinant human CHK2 (5 to end residues) at 1 uM using KKKVSRSGLYRSP as substrate incubated for 40 mins in presence of [gamma-33P]-ATP by scintillation counting method relative to control; summary of the method: as §1
[15] = test system: Mast/stem cell growth factor receptor Kit (Homo sapiens), P10721 [V654A]; assay: Inhibition of recombinant human c-KIT V654A mutant (544 to end residues) at 1 uM using GGMEDIYFEFMGG as substrate incubated for 40 mins in presence of [gamma-33P]-ATP by scintillation counting method relative to control; summary of the method: as §3
Mast/stem cell growth factor receptor Kit (Homo sapiens), P10721 [V654A], sequence (P10721 whole entry V654A): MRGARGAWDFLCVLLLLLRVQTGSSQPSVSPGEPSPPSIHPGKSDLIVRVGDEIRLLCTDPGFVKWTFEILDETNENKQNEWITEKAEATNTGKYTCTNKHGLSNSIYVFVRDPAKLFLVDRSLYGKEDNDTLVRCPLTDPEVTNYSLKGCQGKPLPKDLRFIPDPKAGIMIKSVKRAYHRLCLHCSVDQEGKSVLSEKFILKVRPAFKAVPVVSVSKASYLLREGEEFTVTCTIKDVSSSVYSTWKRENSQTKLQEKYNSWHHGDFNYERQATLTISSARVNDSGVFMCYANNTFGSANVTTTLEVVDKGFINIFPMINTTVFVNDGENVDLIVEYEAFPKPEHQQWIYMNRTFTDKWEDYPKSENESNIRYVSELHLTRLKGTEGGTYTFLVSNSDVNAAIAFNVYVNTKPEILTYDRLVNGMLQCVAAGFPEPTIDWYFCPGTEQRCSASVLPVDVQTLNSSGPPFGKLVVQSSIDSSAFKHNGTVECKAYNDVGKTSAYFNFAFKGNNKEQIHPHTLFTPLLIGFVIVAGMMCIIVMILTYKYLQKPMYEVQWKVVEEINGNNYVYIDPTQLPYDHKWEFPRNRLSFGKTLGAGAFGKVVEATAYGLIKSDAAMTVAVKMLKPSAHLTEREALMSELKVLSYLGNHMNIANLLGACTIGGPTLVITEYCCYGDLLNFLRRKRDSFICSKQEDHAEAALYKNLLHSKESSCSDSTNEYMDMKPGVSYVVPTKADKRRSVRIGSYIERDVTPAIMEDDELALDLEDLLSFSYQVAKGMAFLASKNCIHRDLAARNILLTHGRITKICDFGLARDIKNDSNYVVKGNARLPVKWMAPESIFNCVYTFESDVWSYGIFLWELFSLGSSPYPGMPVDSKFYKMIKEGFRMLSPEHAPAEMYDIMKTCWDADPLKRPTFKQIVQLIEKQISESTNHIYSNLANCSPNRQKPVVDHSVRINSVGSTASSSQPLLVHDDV

SiHa [16] = assay: Antitumor activity against human SiHa cells xenografted in NOD/SCID BALB/c mouse assessed as tumor growth inhibition at 10 to 40 mg/kg, po administered for 21 days; format: functional, organism-based
[17] = molecular target: 5'-AMP-activated protein kinase catalytic subunit alpha-2 (Homo sapiens) (UniProt P54646); assay: Inhibition of recombinant full length human AMPKalpha2 at 1 uM using AMARAASAAALAR as substrate incubated for 40 mins in presence of [gamma-33P]-ATP by scintillation counting method relative to control; summary of the method: as §1
[18] = molecular target: Vascular endothelial growth factor receptor 2 (Homo sapiens, UniProt P35968); conditions: HUVEC, 40 nM
T47D [19] = assay: Induction of apoptosis in human T47D cells assessed as decrease in Bcl2 expression at 40 nM incubated for 48 hrs by Western blot analysis; format: functional, cell-based; summary of the method: as §2

Row | Structure (SMILES) | inhibition (MDA-MB-231) | inhibition [1] [%] | inhibition [2] [%] | inhibition [3] [%] | inhibition [4] [%] | Activity (T47D [5]) | inhibition [6] [%] | Activity (SiHa [7]) | inhibition [8] [%] | inhibition [9] [%] | inhibition [10] [%] | inhibition [11] [%] | inhibition [12] [%] | inhibition [13] [%] | inhibition [14] [%] | inhibition [15] [%] | TGI (SiHa [16]) | inhibition [17] [%] | inhibition [18] | Activity (T47D [19])
1 | Cc1ccc(NC(=O)C2(C(=O)Nc3ccc(Nc4ncc(F)c(-c5cc(F)c6nc(C)n(C(C)C)c6c5)n4)cc3)CC2)cc1 | Active | 24 | 58 | 36 | 3 | Active | 0 | Active | 0 | 49 | 54 | 0 | 36 | 37 | 22 | 45 | Active | 77 | – | –
2 | COc1cc2nccc(Oc3ccc(NC(=O)C4(C(=O)Nc5ccc(F)cc5)CC4)cc3)c2cc1OC [CABOZANTINIB] | – | – | – | – | – | – | – | – | – | – | – | – | – | – | – | – | – | – | Active | Active
